PMC3748591 (Bioorganic & medicinal chemistry, 2011)

Tests used:
[1] = biological target: Human SphK1 (Homo sapiens, UniProt Q9NYA1); assay: Sphingosine kinase assay, in vitro inhibition of SphK1; type: biochemical; conditions: initial screen at 100 μM inhibitor
[2] = biological target: T1, mouse SphK2 (Mus musculus, UniProt Q9JIA7); assay: Sphingosine kinase assay, in vitro inhibition of SphK2; type: biochemical; conditions: initial screen at 100 μM inhibitor
T1 sequence (Q9JIA7 1-617): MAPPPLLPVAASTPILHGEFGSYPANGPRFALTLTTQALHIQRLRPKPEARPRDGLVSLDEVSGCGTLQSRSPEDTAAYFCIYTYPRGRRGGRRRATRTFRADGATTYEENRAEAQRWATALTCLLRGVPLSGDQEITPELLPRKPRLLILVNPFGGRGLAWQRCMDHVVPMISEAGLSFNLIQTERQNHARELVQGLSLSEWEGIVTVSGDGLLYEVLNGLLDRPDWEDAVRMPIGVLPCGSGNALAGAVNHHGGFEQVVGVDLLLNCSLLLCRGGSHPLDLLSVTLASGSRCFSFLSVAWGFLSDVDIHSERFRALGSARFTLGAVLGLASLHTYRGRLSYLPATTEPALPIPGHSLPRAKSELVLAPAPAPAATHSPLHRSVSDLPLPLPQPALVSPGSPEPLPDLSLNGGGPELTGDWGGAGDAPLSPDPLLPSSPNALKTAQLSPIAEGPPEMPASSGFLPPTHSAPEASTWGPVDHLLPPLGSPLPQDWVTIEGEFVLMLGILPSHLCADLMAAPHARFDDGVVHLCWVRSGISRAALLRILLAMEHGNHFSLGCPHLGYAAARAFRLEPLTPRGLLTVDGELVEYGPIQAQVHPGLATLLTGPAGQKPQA

[3] = biological target: T2, SphK2 (Homo sapiens, UniProt Q9NRA0); assay: FTY720 phosphorylation in intact U937 cells; type: cell-based; conditions: U937 cells exposed to FTY720 and 10 μM inhibitor, 2 h; cell pellet, LC/MS
T2 sequence (Q9NRA0 1-654): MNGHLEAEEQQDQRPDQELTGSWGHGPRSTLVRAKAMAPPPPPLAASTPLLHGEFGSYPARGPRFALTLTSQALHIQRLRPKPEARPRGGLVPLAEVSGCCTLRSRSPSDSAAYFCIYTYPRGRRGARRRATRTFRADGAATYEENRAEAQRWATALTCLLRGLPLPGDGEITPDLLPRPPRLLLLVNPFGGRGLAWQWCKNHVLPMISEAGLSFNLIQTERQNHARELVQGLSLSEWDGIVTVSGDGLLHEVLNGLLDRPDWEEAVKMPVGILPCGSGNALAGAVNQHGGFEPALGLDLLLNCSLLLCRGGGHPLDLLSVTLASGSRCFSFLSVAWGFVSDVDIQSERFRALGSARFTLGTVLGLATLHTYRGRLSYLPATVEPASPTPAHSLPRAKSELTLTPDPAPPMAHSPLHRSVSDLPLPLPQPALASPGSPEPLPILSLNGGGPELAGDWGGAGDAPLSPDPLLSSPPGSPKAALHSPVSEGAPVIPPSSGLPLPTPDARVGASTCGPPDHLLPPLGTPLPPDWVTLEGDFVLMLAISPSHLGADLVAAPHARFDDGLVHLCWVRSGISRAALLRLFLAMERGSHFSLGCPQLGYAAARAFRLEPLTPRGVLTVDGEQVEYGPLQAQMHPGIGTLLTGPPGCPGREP
In short: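 Cultured U937 cells were given exogenous FTY720 plus 10 μM test compound for 2 h, then pelleted by centrifugation. Pellet FTY720 and FTY720-P were measured by LC/ESI-MS/MS: C18 reverse phase, water/methanol/formic acid gradient, 1 mL/min. MRM was 308.4→255.1 and 388.4→255.1, with C17S1P and C17-sphingosine as internal standards, quantified by peak area. Results are moles per million cells, means ± SD of three independent experiments, unpaired two-tailed t-test.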

[4] = system: U937 cells; assay: S1P levels in U937 cells; type: cell-based, human; conditions: LC/MS, data not shown
[5] = system: Akt and ERK phosphorylation; assay: Akt/ERK phosphorylation in U937 cells; type: cell-based, human; conditions: different concentrations, 16 h (legend: 24 h), Western blot
In short: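 U937 cells pretreated with test compound at a range of concentrations for 24 h (legend; the methods say times "usually 2 h"). Cells were washed in PBS, Dounce-lysed, and equal protein run on 10% SDS–PAGE, then transferred to nitrocellulose. Blots were blocked in 5% milk/TBS pH 7.4 with 0.1% Tween 20, probed 1 h with anti-ERK, p-ERK, Akt, p-Akt and β-actin (1:1000), then HRP anti-IgG (1:2000), with chemiluminescent detection. PD098059 (10 μM) served as ERK positive control.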

Sequence of Human SphK1 (Q9NYA1 whole entry): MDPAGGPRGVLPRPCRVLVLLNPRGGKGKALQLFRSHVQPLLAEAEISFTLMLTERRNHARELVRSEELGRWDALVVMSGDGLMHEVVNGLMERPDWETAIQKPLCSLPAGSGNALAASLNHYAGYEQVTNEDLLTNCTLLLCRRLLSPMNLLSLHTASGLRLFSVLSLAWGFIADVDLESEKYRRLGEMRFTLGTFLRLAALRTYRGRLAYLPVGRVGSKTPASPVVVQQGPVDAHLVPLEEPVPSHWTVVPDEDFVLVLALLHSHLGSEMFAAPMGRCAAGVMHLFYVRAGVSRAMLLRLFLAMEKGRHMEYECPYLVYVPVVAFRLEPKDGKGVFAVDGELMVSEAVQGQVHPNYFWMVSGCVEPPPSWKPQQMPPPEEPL

| SMILES | inhibition of SphK1, result in words [1] | inhibition of SphK2, result in words [2] | accumulation of FTY720 in cells [3] | production of FTY720-P [3] | S1P levels [4] | Akt phosphorylation [5] | ERK phosphorylation [5] |
| --- | --- | --- | --- | --- | --- | --- | --- |
| CCCCCCCCc1ccc([C@H]2CC[C@H](O)CC2)cc1 [Compound 9, (1r,4r)-4-(4-Octylphenyl)cyclohexanol] | inactive against SphK1 | did not cross the 50% threshold |  |  |  |  |  |
| CCCCCCCCc1ccc([C@H]2CC[C@H]([N+](C)(C)CCC)CC2)cc1.[I-] [trans-12b, (1r,4r)-N,N-Dimethyl-4-(4-octylphenyl)-N-propylcyclohexanaminium iodide] |  |  | exaggerated the accumulation | significantly suppressed | no change | complete disappearance of p-Akt band | quantitatively inhibited |
| CCCCCCCCc1ccc([C@H]2CC[C@H]([N+](C)(C)C)CC2)cc1.[I-] [trans-12a, (1r,4r)-N,N,N-trimethyl-4-(4-octylphenyl)cyclohexanaminium iodide] |  |  | exaggerated the accumulation | significantly suppressed | no change | dose-dependent decrease | quantitatively inhibited |

Further lines, with some results ahead:

| inhibition of SphK1, result in words [1] | inhibition of SphK2, result in words [2] | accumulation of FTY720 in cells [3] | production of FTY720-P [3] | SMILES | S1P levels [4] | Akt phosphorylation [5] | ERK phosphorylation [5] |
| --- | --- | --- | --- | --- | --- | --- | --- |
| inactive against SphK1 | did not cross the 50% threshold |  |  | CCCCCCCCc1ccc(C2CCC(O)(C[N+](=O)[O-])CC2)cc1 (centres unmarked) [Compound 7, 1-(Nitromethyl)-4-(4-octylphenyl)cyclohexanol] |  |  |  |
| inactive against SphK1 | did not cross the 50% threshold |  |  | CCCCCCCCc1ccc(C2CCC(=CCO)CC2)cc1 (centres unmarked) [Compound 6, 2-(4-(4-Octylphenyl)cyclohexylidene)ethanol] |  |  |  |
| inactive against SphK1 | did not cross the 50% threshold |  |  | CCCCCCCCc1ccc(C2CCC(=NO)CC2)cc1 (centres unmarked) [Compound 8, 4-(4-Octylphenyl)cyclohexanone oxime] |  |  |  |
| inactive against SphK1 | did not cross the 50% threshold |  |  | CCCCCCCCc1ccc(C2CCC(=CC(=O)OC)CC2)cc1 (centres unmarked) [Compound 5, Methyl 2-(4-(4-octylphenyl)cyclohexylidene)acetate] |  |  |  |
